Read-outs that look alike come from different tables or passages of the source.

Test [1] deals with T1, cannabinoid CB2 receptor (Homo sapiens, UniProt P34972). The experiment in a line: Radioligand competition binding with [3H]CP55,940, CB2. (In general: Loss of bound radioactivity is the signal in a displacement assay; it reports binding, not function.)
In test [2] the target is T1, cannabinoid CB2 receptor. As to the kind of experiment: [35S]GTPγS binding stimulation. The class given is biochemical. A general note: Binding of GTPγS marks nucleotide exchange on a G protein.
In test [3] the test system is ERK1/2 phosphorylation (cannabinoid CB2 receptor-induced). The experiment in a line: ERK1/2 phosphorylation immunoblot in CB2-transfected HEK293 cells. To be noted: 1.0 μM compound, 5 min; for ERK1/2 phosphorylation in the presence of PTX: 10 ng/ml PTX pretreatment 16 h; for ERK1/2 phosphorylation, fold increase above vehicle: without PTX. Type of test: cell-based. The gist of the method:
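HEK293 cells were transfected with CB2 DNA by Lipofectamine 2000, then pretreated 24 h later in DMEM with or without 10 ng/ml pertussis toxin for 16 h. They were exposed 5 min at 37°C to 1.0 µM test compound; vehicle was DMSO on CB2-transfected cells. Lysates were immunoblotted for phospho-p44/42 and phospho-MEK with chemiluminescent detection. Statistics: one-way ANOVA with Tukey test.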
A general note: A western blot detects proteins with antibodies after separation by electrophoresis.

The target of test [4] is T1, cannabinoid CB2 receptor. To be noted: read-out: EC50, cAMP accumulation screen; prior screen; ref Ogawa et al., 2017; cited from earlier work.
The target in test [5] is T1, cannabinoid CB2 receptor. To be noted: read-out: Ki, cannabinoid CB2 receptor, ref Huffman et al., cited from earlier work.
The next test has as its target cannabinoid CB1 receptor (Homo sapiens, UniProt P21554). To be noted: read-out: Ki, cannabinoid CB1 receptor, ref Huffman et al., cited from earlier work.
Another test has as its system Jurkat cells. As to the kind of experiment: Jurkat cell proliferation. Type of test: cell-based, human. To be noted: 72 h; for Cell proliferation inhibition: Jurkat cells, relative to DMSO. An outline of the steps:
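Jurkat cells (T-lymphoblastic leukaemia, endogenous CB2) at passage 4–12 were grown in RPMI 1640 with 10% FBS and 1% antibiotic-antimycotic at 37°C and 5% CO2. Cells were plated at 10^5 cells/ml and given test compound in RPMI (DMSO vehicle) for 70 h. CellTiter 96 AQueous One was then added for 2 h and A490 read. Percent inhibition was taken relative to DMSO. Triplicate; mean ± S.E.M.; one-way ANOVA with Tukey.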

Setting [6] is: Homo sapiens, Jurkat, read-out: Cell proliferation inhibition.

T1 sequence (P34972 whole entry): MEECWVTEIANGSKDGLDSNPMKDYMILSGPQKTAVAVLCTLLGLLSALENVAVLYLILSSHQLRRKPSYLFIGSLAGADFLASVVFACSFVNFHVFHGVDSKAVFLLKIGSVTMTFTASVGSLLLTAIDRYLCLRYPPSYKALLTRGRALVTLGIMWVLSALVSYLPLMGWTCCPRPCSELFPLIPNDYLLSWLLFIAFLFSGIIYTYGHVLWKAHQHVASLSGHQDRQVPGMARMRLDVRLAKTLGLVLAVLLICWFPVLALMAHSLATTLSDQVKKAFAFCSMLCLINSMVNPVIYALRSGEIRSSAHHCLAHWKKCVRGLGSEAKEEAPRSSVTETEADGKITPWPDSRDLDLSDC
cannabinoid CB1 receptor, sequence (P21554 whole entry): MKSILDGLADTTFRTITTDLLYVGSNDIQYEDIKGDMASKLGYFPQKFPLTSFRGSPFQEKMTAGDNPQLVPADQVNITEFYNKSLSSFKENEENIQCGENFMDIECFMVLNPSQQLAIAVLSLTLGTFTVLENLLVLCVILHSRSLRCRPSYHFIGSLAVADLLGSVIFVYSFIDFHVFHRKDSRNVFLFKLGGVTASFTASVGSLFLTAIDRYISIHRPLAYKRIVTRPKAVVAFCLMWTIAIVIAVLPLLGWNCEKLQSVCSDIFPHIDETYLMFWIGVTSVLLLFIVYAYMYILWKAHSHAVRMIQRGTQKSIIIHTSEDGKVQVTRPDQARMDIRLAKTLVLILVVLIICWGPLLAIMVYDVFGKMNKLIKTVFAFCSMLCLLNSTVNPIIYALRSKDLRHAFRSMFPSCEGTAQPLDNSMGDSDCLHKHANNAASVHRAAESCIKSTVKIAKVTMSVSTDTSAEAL

The term Ki denotes a dissociation constant, usually derived from enzyme kinetics or from competition with a known ligand. In general, EC50 refers to the midpoint of the concentration-response curve. With `CCC(C(=O)Nc1sc2c(c1C(N)=O)CCCCCC2)c1ccccc1` (centres unmarked) [ABK7, 2-(2-phenylbutanamido)-4,5,6,7,8,9-hexahydrocycloocta[b]thiophene-3-carboxamide], the Ki at cannabinoid CB2 receptor [1] was determined as 317 ± 117 nM. Also, the EC50 on cannabinoid CB2 receptor [2] was 31 ± 14 nM; at cannabinoid CB2 receptor [4], 32 nM. The “ERK1/2 phosphorylation in the presence of PTX” value (shortened to “ERK1/2 phosphorylation … of PTX”) in test [3] is “prevented by the addition of PTX”. Further, in test [3], the “ERK1/2 phosphorylation, fold increase above vehicle” value is given as “induce ERK1/2 phosphorylation”.

As for `COC(=O)c1ccccc1NC(=O)CN(c1ccccc1OC)S(=O)(=O)c1ccc(C)cc1` [ABK6, benzoic acid, 2-[[2-[(2-methoxyphenyl)[(4-methylphenyl)sulfonyl]amino]acetyl]amino]-, methyl ester], the affinity on cannabinoid CB2 receptor [1], expressed as Ki, was 102 ± 7 nM. The EC50 at cannabinoid CB2 receptor [2] is 13 ± 4 nM; at cannabinoid CB2 receptor [4] it was 2 nM. For the same compound, the “ERK1/2 phosphorylation … of PTX” value in test [3] is reported as “prevented by the addition of PTX”. Moreover, in test [3], the “ERK1/2 phosphorylation, fold increase above vehicle” value was “induce ERK1/2 phosphorylation”.

With `CCCCCCC(C)(C)c1ccc2c(c1)OC(C)(C)[C@@H]1CC=C(CO)C[C@@H]21` [JWH-051], the Ki on cannabinoid CB2 receptor [5] (1996) was 0.032 nM; on cannabinoid CB1 receptor (1996), 1.2 nM.

Regarding `CCCCCCC(C)(C)c1ccc([C@@H]2C[C@H](O)CC[C@H]2CCCO)c(O)c1` [CP55,940, reference compound], the figures for the Cell proliferation inhibition with Jurkat cells (0.1 μM) and in the test on Jurkat cells (10 μM) were 7±3% and 26±8%, respectively.

Consider `CCCC(C)(C)c1ccc2c(c1)OC(C)(C)[C@@H]1CC=C(C)C[C@@H]21` [JWH-133], for which the values for the Ki at cannabinoid CB2 receptor [5] (1999) and on cannabinoid CB1 receptor (1999) were 3.4 nM and 677 nM, respectively.

As for `CCOC(=O)c1ccccc1NC(=O)CN(c1cccc(C)c1C)S(=O)(=O)c1ccccc1` [ABK5, ethyl 2-(2-(N-(2,3-dimethylphenyl)phenylsulfonamido)acetamido)benzoate], in test [3], the “ERK1/2 phosphorylation … of PTX” value is listed as “prevented by the addition of PTX” and the “ERK1/2 phosphorylation, fold increase above vehicle” value is listed as “induce ERK1/2 phosphorylation”. For the same compound, in the test on Jurkat cells (setting [6]), the inhibition at 0.1 µM turned out to be 15 ± 2% and the inhibition at 10 µM was found to be 20 ± 1%.

The values above are taken from paper PMC6534466 (European journal of pharmacology, 2019).
